Measured values collected from several papers.
Lines come from different studies, so protocols differ. ≈ marks a conversion by molar mass, not a printed value.

SMILES	organism	assay	test system	setting	endpoint	result
COc1ccc(CN2C[C@H]3CC[C@@H]4[C@](C)(CO)[C@H](O)CC[C@@]4(C)[C@@H]3C[C@@H]2C2=CCOC2=O)cc1	unidentified human coronavirus	cytopathic effect	MRC5	25 µM, 72 h	inhibition	1.9%
CCCCCCC/C=C/C(=O)N1C(=O)/C(=C(\O)c2ccc(OCOCCOC)cc2)C(=O)C1CC(C)C (centres unmarked)	Proteus mirabilis	microbial growth	ATCC25933	–	MIC	> 200 µg/mL
OC[C@H]1O[C@@H](n2cnc3c(NCc4ccccc4)nc(Cl)nc32)[C@@H](F)[C@@H]1F	Hepatitis C virus	viral replication, inhibitor	Huh-7	replicon	EC50	2900 nM
CC1(C)OC[C@@]2(C)[C@H]3CC[C@@H]4CN(Cc5ccc(C(C)(C)C)cc5)[C@@H](C5=CCOC5=O)C[C@H]4[C@]3(C)CC[C@H]2O1	unidentified human coronavirus	cytopathic effect	MRC5	25 µM, 72 h	inhibition	103%
Nc1nc(N)c2ncn([C@@H]3O[C@H](CO)[C@@H](F)[C@@H]3F)c2n1	Hepatitis C virus	viral replication, inhibitor	Huh-7	replicon	EC90	> 10 µM
CCCCOC(=O)N[C@H](C(=O)N1CCC[C@H]1C(=O)Nc1cccc(C#CC#Cc2cccc(NC(=O)[C@@H]3CCCN3C(=O)[C@@H](NC(=O)OCCCC)[C@@H](C)CC)c2)c1)[C@H](C)CC	Hepatitis C virus	viral replication, inhibitor, luciferase	Huh-5-2, GETYPE1B	72 h, replicon	EC50	> 10000 nM
C/C(=C\c1ccc(C#N)cc1)C(=O)Nc1ccc(C(=O)N[C@@H](CC(N)=O)C(=O)Nc2ccc(C(=O)Nc3ccc(C(=O)Nc4ccc(C(=O)O)cc4)c(O)c3OC(C)C)cc2)cc1	Proteus mirabilis	microbial growth	DSM4479	–	MIC	> 64 µg/mL
CCCCCCC/C=C/C(=O)N1C(=O)/C(=C(\O)c2ccc(F)cc2)C(=O)C1CC(C)C (centres unmarked)	Proteus mirabilis	microbial growth	ATCC25933	–	MIC	> 200 µg/mL
CC(=O)OC[C@@]1(C)[C@H]2CC[C@@H]3CN(Cc4ccccc4C)[C@@H](C4=CCOC4=O)C[C@H]3[C@]2(C)CC[C@H]1OC(C)=O	unidentified human coronavirus	cytopathic effect	MRC5	25 µM, 72 h	inhibition	71.4%
CCCCCCC/C=C/C(=O)N1C(=O)/C(=C(/C)O)C(=O)C1Cc1ccc(O)cc1 (centres unmarked)	Proteus mirabilis	microbial growth	ATCC25933	–	MIC	> 200 µg/mL
Nc1nc(Cl)c2ncn([C@@H]3O[C@H](COC(=O)c4ccccc4)[C@@H](F)[C@@H]3F)c2n1	Hepatitis C virus	viral replication, inhibitor	Huh-7	replicon	EC90	10 µM
Cc1c(NC(=O)CC2=NC(=O)CS2)c(=O)n(-c2ccccc2)n1C	Acinetobacter baumannii	microbial growth, well diffusion	–	100000 µg/mL	inhibition zone	26 mm
Nc1nc(NS(=O)(=O)c2ccccc2)nc(-c2ccc(Cl)cc2)c1-c1nc2ccccc2s1	Enterovirus B	plaque formation	BGM, B4	–	IC50	91 µg/mL (≈ 184 µM)
O=C(OC[C@H]1O[C@H](n2cnc3c(Cl)nc(Cl)nc32)[C@@H](F)[C@@H]1F)c1ccccc1	Hepatitis C virus	viral replication, inhibitor	Huh-7	replicon	EC50	< 10000 nM
CCOC(=O)N[C@H](C(=O)N1CCC[C@H]1C(=O)Nc1cccc(C#CC#Cc2cccc(NC(=O)[C@@H]3CCCN3C(=O)[C@@H](NC(=O)OCC)C(C)C)c2)c1)C(C)C	Hepatitis C virus	viral replication, inhibitor, luciferase	Huh-5-2, GETYPE1B	72 h, replicon	EC50	451 nM
Nc1nc(NS(=O)(=O)c2ccccc2)ncc1-c1nc2ccccc2s1	Enterovirus B	plaque formation	BGM, B4	–	IC50	85 µg/mL (≈ 222 µM)
N#Cc1cc(-c2nc3ccccc3s2)c(=O)n(NS(=O)(=O)c2ccccc2)c1N	Enterovirus B	plaque formation	BGM, B4	–	IC50	84 µg/mL (≈ 198 µM)
CCOC(=O)c1cc(C#N)c(=O)n(NS(=O)(=O)c2ccccc2)c1N	Enterovirus B	plaque formation	BGM, B4	–	IC50	88 µg/mL (≈ 243 µM)
COC(=O)N[C@H](C(=O)N1CCC[C@H]1C(=O)Nc1ccc(C#CC#Cc2ccc(NC(=O)[C@@H]3CCCN3C(=O)[C@@H](NC(=O)OC)C(C)C)cc2)cc1)C(C)C	Hepatitis C virus	viral replication, inhibitor, luciferase	Huh-5-2, GETYPE1B	72 h, replicon	EC50	10 nM
CC(=O)OC[C@@]1(C)[C@H]2CC[C@@H]3CN(Cc4cccc(Cl)c4)[C@@H](C4=CCOC4=O)C[C@H]3[C@]2(C)CC[C@H]1OC(C)=O	unidentified human coronavirus	cytopathic effect	MRC5	25 µM, 72 h	inhibition	116%
CCCCCCC/C=C/C(=O)N1C(=O)/C(=C(\O)CCCC)C(=O)C1CC(C)C (centres unmarked)	Proteus mirabilis	microbial growth	ATCC25933	–	MIC	> 200 µg/mL
COC(=O)N[C@H](C(=O)N1CCC[C@H]1c1ncc(-c2ccc(-c3ccc(-c4cnc([C@@H]5CCCN5C(=O)[C@@H](NC(=O)OC)C(C)C)[nH]4)cc3)cc2)[nH]1)C(C)C	Hepatitis C virus	viral replication, inhibitor	GETYPE1A	replicon	EC50	0.05 nM

SMILES	organism	assay	test system	setting	endpoint	result
CCn1cc(C(=O)O)c(=O)c2cc(F)c(N3CCNCC3)cc21	Acinetobacter baumannii	microbial killing, broth dilution	BAA747	–	MBC	16 µM
C[C@@]1(O)[C@H](O)[C@@H](CO)O[C@H]1n1ccc(N)nc1=O	Hepatitis C virus	viral replication, inhibitor	Huh-7	replicon	EC50	1800 nM
CCCCCCC/C=C/C(=O)N1C(=O)/C(=C(/C)O)C(=O)C1CO (centres unmarked)	Proteus mirabilis	microbial growth	ATCC25933	–	MIC	> 200 µg/mL
N#CC(=Cc1ccc(Cl)cc1)C1=NC(=O)C(=Cc2cn(-c3ccccc3)nc2-c2ccccc2)S1	Acinetobacter baumannii	microbial growth, well diffusion	–	100000 µg/mL	inhibition zone	20 mm
CC(=O)OC[C@@]1(C)[C@H]2CC[C@@H]3CN(Cc4ccc([N+](=O)[O-])cc4)[C@@H](C4=CCOC4=O)C[C@H]3[C@]2(C)CC[C@H]1OC(C)=O	unidentified human coronavirus	cytopathic effect	MRC5	25 µM, 72 h	inhibition	44.6%
[N-]=[N+]=Nc1nc(N=[N+]=[N-])c2ncn([C@@H]3O[C@H](COC(=O)c4ccccc4)[C@@H](F)[C@@H]3F)c2n1	Hepatitis C virus	viral replication, inhibitor	Huh-7	replicon	EC50	> 10000 nM
CCCN1C[C@H]2CC[C@@H]3[C@](C)(COC(C)=O)[C@H](OC(C)=O)CC[C@@]3(C)[C@@H]2C[C@@H]1C1=CCOC1=O	unidentified human coronavirus	cytopathic effect	MRC5	25 µM, 72 h	inhibition	45.8%
COC(=O)N[C@H](C(=O)N1CCC[C@H]1c1nc(-c2ccc(-c3ccc(-c4c[nH]c([C@@H]5CCCN5C(=O)[C@@H](NC(=O)OC)C(C)C)n4)cc3)cc2)c[nH]1)C(C)C	Hepatitis C virus	viral replication, inhibitor, luciferase	GETYPE4A	replicon	EC50	0.021 nM
O=C(CNc1nc(NS(=O)(=O)c2ccccc2)ncc1-c1nc2ccccc2s1)c1ccc(Br)cc1	Enterovirus B	plaque formation	BGM, B4	–	IC50	84 µg/mL (≈ 145 µM)
Cc1c(NN=C2SC(C(C#N)=Cc3ccc(Cl)cc3)=NC2=O)c(=O)n(-c2ccccc2)n1C	Acinetobacter baumannii	microbial growth, well diffusion	–	100000 µg/mL	inhibition zone	13 mm
CN(C)c1ccc(O)c2c1C[C@H]1C[C@H]3[C@H](N(C)C)C(O)=C(C(N)=O)C(=O)[C@@]3(O)C(O)=C1C2=O	Acinetobacter baumannii	microbial growth, broth dilution	ATCC19606	–	MIC	≤ 0.125 µg/mL
CCOC(=O)N[C@H](C(=O)N1CCC[C@H]1C(=O)Nc1ccc(C#CC#Cc2ccc(NC(=O)[C@@H]3CCCN3C(=O)[C@@H](NC(=O)OCC)C(C)C)cc2)cc1)C(C)C	Hepatitis C virus	viral replication, inhibitor, luciferase	Huh-5-2, GETYPE1B	72 h, replicon	EC50	90 nM
Nc1nc2c(ncn2[C@@H]2O[C@H](CO)[C@@H](F)[C@@H]2F)c(=O)[nH]1	Hepatitis C virus	viral replication, inhibitor	Huh-7	replicon	EC90	> 10 µM
Cc1ccc(-c2nn(-c3ccccc3)cc2C=C(C#N)C2=NC(=O)CS2)cc1	Acinetobacter baumannii	microbial growth, well diffusion	–	100000 µg/mL	inhibition zone	20 mm
CC(C)(O/N=C(\C(=O)N[C@@H]1C(=O)N2C(C(=O)[O-])=C(C[n+]3ccccc3)CS[C@H]12)c1csc(N)n1)C(=O)O	Acinetobacter baumannii	microbial growth, disc diffusion	–	10 µg/disc, clinical isolate	inhibition zone	6 mm
N#CC(=Cc1ccccc1O)C1=NC(=O)C(=Cc2cn(-c3ccccc3)nc2-c2ccccc2)S1	Acinetobacter baumannii	microbial killing, broth dilution	–	–	MBC	0.25 µg/mL
CC(C)CN1C[C@H]2CC[C@@H]3[C@]4(C)COC(C)(C)O[C@@H]4CC[C@@]3(C)[C@@H]2C[C@@H]1C1=CCOC1=O	unidentified human coronavirus	cytopathic effect	MRC5	25 µM, 72 h	inhibition	28.6%
CCOC(=O)N[C@H](CC(C)C)C(=O)N1CCC[C@@H]1C(=O)Nc1ccc(C#CC#Cc2ccc(NC(=O)[C@H]3CCCN3C(=O)[C@@H](CC(C)C)NC(=O)OCC)cc2)cc1	Hepatitis C virus	viral replication, inhibitor, luciferase	Huh-5-2, GETYPE1B	72 h, replicon	EC50	> 10000 nM
COc1nc(OC)c2ncn([C@@H]3O[C@H](CO)[C@@H](F)[C@@H]3F)c2n1	Hepatitis C virus	viral replication, inhibitor	Huh-7	replicon	EC90	> 10 µM
C[C@]1(CO)[C@H]2CC[C@@H]3CN(Cc4ccc(F)c(Cl)c4)[C@@H](C4=CCOC4=O)C[C@H]3[C@]2(C)CC[C@H]1O	unidentified human coronavirus	cytopathic effect	MRC5	25 µM, 72 h	inhibition	20%
CCOC(=O)C=c1[nH]c(=O)c(=Cc2cn(-c3ccccc3)nc2-c2ccccc2)s1	Acinetobacter baumannii	microbial growth, well diffusion	–	100000 µg/mL	inhibition zone	12 mm
CCOC(=O)N[C@H](CC(C)C)C(=O)N1CCC[C@H]1C(=O)Nc1cccc(C#CC#Cc2cccc(NC(=O)[C@@H]3CCCN3C(=O)[C@@H](CC(C)C)NC(=O)OCC)c2)c1	Hepatitis C virus	viral replication, inhibitor, luciferase	Huh-5-2, GETYPE1B	72 h, replicon	EC50	0.0411 nM
